ChEMBL document CHEMBL4130635, “2,4-Diaminoquinazolines as Dual Toll-like Receptor (TLR) 7/8 Modulators for the Treatment of Hepatitis B Virus” (J Med Chem, 2018)
pIC50: −log10 of the molar value. Activity calls are given as the source filed them. The rule behind the calls is not given here.

Key:
[1] = Ratio of drug level in Sprague-Dawley rat liver to plasma at 10 mg/kg, po
Cynomolgus monkey [2] = assay: Effect on cytokine profile in cynomolgus monkey plasma assessed as IL-15 levels at 9 mg/kg, po after 24 hrs by Luminex assay (reference value: 20 pg/ml); type: functional, Macaca fascicularis
How it was run: (§1)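 Healthy cynomolgus monkeys given single oral doses of 1, 3, 9 and 30 mg/kg, with a 2-week wash-out planned between doses. Systemic cytokine levels in plasma were sampled at 0.5, 1, 2, 4, 9 and 24 h postdose.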

[3] = AUC (0 to last) in C57BL/6J mouse liver at 10 mg/kg, po by LC-MS analysis; type: ADME, organism-based; conditions: in vivo
How it was run: (§2)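 Healthy C57BL/6 mice were dosed once by mouth at 0.3, 1, 3, 10 or 30 mg/kg in 20% HP-β-CD, in groups of 15 per dose. Three mice per group were sacrificed at 0.5, 1, 2, 4 or 7 h, and plasma and liver compound levels were measured by LC–MS. Values were rounded to whole numbers.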

Plasma [4] = assay: Effect on cytokine profile in C57BL/6J mouse plasma assessed as IL-12p70 levels at 30 mg/kg, po by multiplex assay (reference value: 560 pg/ml); type: functional
How it was run: (§3)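 Single oral gavage in 20% HP-β-CD to healthy C57BL/6 mice, groups of 15 at 0.3, 1, 3, 10 or 30 mg/kg. Three mice per group sacrificed at 0.5, 1, 2, 4 or 7 h. Plasma and liver cytokines by multiplex, maximum level reported, rounded to nearest multiple of 5.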

Liver [5] = assay: Effect on cytokine profile in C57BL/6J mouse liver assessed as IFNgamma levels at 10 mg/kg, po by multiplex assay; type: functional
How it was run: as §3

Liver [6] = assay: Effect on cytokine profile in C57BL/6J mouse liver assessed as IFNgamma levels at 0.3 mg/kg, po by multiplex assay; type: functional, organism-based
How it was run: as §3

[7] = target: TLR7 and TLR8 (Homo sapiens) (UniProt Q9NYK1+Q9NR97); assay: Agonist activity at TLR7/8 in human PBMCs co-cultured with primary human hepatocytes infected with HBV genotype C for 12 days assessed as increase in MIP-1beta levels up to 5 uM measured after 42 days
Plasma [8] = assay: Proinflammatory activity in C57BL/6J mouse plasma assessed as CXCL-1 levels at 10 mg/kg, po by multiplex assay (reference value: 230 pg/ml); type: functional
Plasma [9] = assay: Anti-inflammatory activity in C57BL/6J mouse plasma assessed as IL-10 levels at 1 mg/kg, po by multiplex assay (reference value: 120 pg/ml); type: functional
How it was run: as §3

Hepatocyte = assay: Toxicity in human primary hepatocytes infected with HBV genotype C for 12 days followed by exposure to conditioned supernatant from at 5 uM compound treated PBMCs assessed as increase in AST level measured after 42 days relative to untreated control; type: cell-based; conditions: 1008 h
[10] = Stability in human hepatocytes assessed compound turnover at 1 uM after 60 mins; type: ADME, cell-based, Hepatocyte; conditions: read-out: Drug metabolism
Cynomolgus monkey [11] = assay: Upregulation of Tlr8 expression in cynomolgus monkey plasma at 1 to 30 mg/kg, po after 24 hrs by Fluidigm RT-qPCR analysis; type: functional, organism-based; conditions: Macaca fascicularis
Liver [12] = assay: Effect on cytokine profile in C57BL/6J mouse liver assessed as IL-12p70 levels at 0.3 mg/kg, po by multiplex assay (reference value: 5 pg/g); type: functional, organism-based
How it was run: as §3

[13] = Intrinsic clearance in human liver microsomes assessed per mg protein at 1 uM up to 60 mins; type: ADME, microsome; conditions: read-out: CLH
Liver [14] = assay: Proinflammatory activity in C57BL/6J mouse liver assessed as CXCL-1 levels at 3 mg/kg, po by multiplex assay (reference value: 25 pg/g); type: functional
Cynomolgus monkey [15] = assay: Plasma concentration in cynomolgus monkey at 1 mg/kg, po by LC-MS analysis; type: ADME, organism-based, Macaca fascicularis; conditions: in vivo
Cynomolgus monkey [16] = assay: Upregulation of Tlr7 expression in cynomolgus monkey plasma at 30 mg/kg, po after 24 hrs by Fluidigm RT-qPCR analysis (reference value: 1.8); type: functional, Macaca fascicularis
[17] = target: Voltage-gated inwardly rectifying potassium channel KCNH2 (Homo sapiens, UniProt Q12809); assay: Inhibition of radioligand binding to human ERG expressed in HEK293 cell membranes by scintillation counting method
Voltage-gated inwardly rectifying potassium channel KCNH2, sequence (Q12809 whole entry): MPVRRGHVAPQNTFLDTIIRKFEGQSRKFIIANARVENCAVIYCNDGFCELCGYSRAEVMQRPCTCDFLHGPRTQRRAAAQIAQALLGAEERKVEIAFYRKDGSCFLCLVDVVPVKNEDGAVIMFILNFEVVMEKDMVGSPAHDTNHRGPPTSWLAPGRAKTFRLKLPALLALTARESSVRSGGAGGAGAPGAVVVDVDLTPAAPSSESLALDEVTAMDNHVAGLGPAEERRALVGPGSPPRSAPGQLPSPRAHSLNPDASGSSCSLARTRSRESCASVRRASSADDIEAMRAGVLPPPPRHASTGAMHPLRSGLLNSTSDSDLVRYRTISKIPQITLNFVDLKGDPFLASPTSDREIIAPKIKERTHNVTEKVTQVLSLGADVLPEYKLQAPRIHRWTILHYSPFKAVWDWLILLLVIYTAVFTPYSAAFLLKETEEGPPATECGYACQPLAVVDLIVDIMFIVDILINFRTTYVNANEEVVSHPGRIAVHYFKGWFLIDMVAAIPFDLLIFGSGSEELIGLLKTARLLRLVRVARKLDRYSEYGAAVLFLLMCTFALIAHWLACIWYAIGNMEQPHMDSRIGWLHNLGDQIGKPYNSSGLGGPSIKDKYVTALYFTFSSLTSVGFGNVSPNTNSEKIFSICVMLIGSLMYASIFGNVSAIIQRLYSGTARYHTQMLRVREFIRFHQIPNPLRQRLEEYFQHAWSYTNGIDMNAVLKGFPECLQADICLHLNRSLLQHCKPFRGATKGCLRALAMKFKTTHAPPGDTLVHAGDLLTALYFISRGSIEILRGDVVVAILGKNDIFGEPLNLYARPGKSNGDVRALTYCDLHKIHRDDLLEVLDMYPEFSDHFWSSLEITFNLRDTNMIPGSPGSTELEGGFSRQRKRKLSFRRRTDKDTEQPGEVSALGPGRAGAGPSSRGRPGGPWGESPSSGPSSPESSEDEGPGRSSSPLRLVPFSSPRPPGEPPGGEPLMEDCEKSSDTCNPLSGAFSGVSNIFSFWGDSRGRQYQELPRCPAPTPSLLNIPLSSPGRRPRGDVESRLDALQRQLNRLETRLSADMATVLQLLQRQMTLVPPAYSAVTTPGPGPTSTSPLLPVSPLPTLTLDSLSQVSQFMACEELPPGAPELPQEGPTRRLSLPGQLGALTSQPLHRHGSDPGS

Liver [18] = assay: Anti-inflammatory activity in C57BL/6J mouse liver assessed as IL-10 levels at 0.3 mg/kg, po by multiplex assay (reference value: 2 pg/g); type: functional
How it was run: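 Mice (C57BL/6) got a single oral dose of 0.3–30 mg/kg in 20% HP-β-CD, in groups of 15. Three per group were sacrificed at 0.5, 1, 2, 4 or 7 h, and liver cytokines were measured by multiplex. Values were rounded to the nearest multiple of 5.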

Plasma [19] = assay: Upregulation of IP-10 mRNA expression levels in C57BL/6J mouse plasma at 0.3 mg/kg, po by RT-qPCR analysis (reference value: 1); type: functional
Plasma [20] = assay: Proinflammatory activity in C57BL/6J mouse plasma assessed as IL-1beta levels at 3 mg/kg, po by multiplex assay (reference value: 60 pg/ml); type: functional
Plasma [21] = assay: Proinflammatory activity in C57BL/6J mouse plasma assessed as TNFalpha levels at 1 mg/kg, po by multiplex assay (reference value: 70 pg/ml); type: functional
Cynomolgus monkey [22] = assay: Effect on cytokine profile in cynomolgus monkey plasma assessed as IL-15 levels at 3 mg/kg, po after 24 hrs by Luminex assay (reference value: 20 pg/ml); type: functional, Macaca fascicularis
How it was run: as §1

Cynomolgus monkey [23] = assay: Effect on cytokine profile in cynomolgus monkey plasma assessed as IP10 levels at 30 mg/kg, po after 24 hrs by Luminex assay (reference value: 18.5 pg/ml); type: functional, Macaca fascicularis
How it was run: as §1

[24] = AUC (0 to last) in C57BL/6J mouse liver at 0.3 mg/kg, po by LC-MS analysis; type: ADME, organism-based; conditions: in vivo
How it was run: as §2

[25] = Intrinsic clearance in cynomolgus monkey liver microsomes assessed per mg protein at 1 uM up to 60 mins; type: ADME, Macaca fascicularis, microsome; conditions: read-out: CLH
How it was run: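 Cynomolgus monkey liver microsomes at 1 mg/mL microsomal protein, incubated at 37 °C with 1 μM test compound. Serial samples taken at intervals up to 60 min and analysed for remaining compound concentration to derive intrinsic clearance, expressed as (μL/min)/mg protein and rounded to the nearest whole number.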

Plasma [26] = assay: Proinflammatory activity in C57BL/6J mouse plasma assessed as IL-6 levels at 0.3 mg/kg, po by multiplex assay (reference value: 505 pg/ml); type: functional
[27] = AUC (0 to last) in C57BL/6J mouse liver at 3 mg/kg, po by LC-MS analysis; type: ADME, organism-based; conditions: in vivo
How it was run: as §2

Cynomolgus monkey [28] = assay: Activation of monocytes in cynomolgus monkey plasma assessed as upregulation of IL1Ra levels at 30 mg/kg, po after 24 hrs by Luminex assay (reference value: 320 pg/ml); type: functional, Macaca fascicularis
[29] = Tmax in Sprague-Dawley rat plasma at 10 mg/kg, po; type: ADME, organism-based
Cynomolgus monkey [30] = assay: Proinflammatory activity in cynomolgus monkey plasma assessed as TNFalpha levels at 9 mg/kg, po after 24 hrs by Luminex assay (reference value: 285 pg/ml); type: functional, Macaca fascicularis

CCC[C@@H](CCO)Nc1nc(N)nc2c(F)cccc12
Kp [1]: 16 | Activity (Cynomolgus monkey [2]): 75 pg/mL | AUClast [3]: 2315 ng·h/g | Activity (Plasma [4]): 820 pg/mL | Activity (Liver [5]): 430 pg/g | Activity (Liver [6]): Below limit of detection | Activity [7]: Active | Activity (Plasma [8]): >10000 pg/mL | Activity (Plasma [9]): 485 pg/mL | fold change (FC) (Hepatocyte): 2.6 | metabolised at 1 h, 1 µM [10]: 35% | Activity (Cynomolgus monkey [11]): inactive | Activity (Liver [12]): Below limit of detection | microsomal CLint at 1 µM [13]: 8 µL/min/mg | Activity (Liver [14]): 35575 pg/g | Cp (Cynomolgus monkey [15]): 5.9 ng/mL | fold change (FC) (Cynomolgus monkey [16]): 4.2 | pIC50 [17]: < 5.00 | Activity (Liver [18]): 730 pg/g | fold change (FC) (Plasma [19]): 15 | Activity (Plasma [20]): 40 pg/mL | Activity (Plasma [21]): 335 pg/mL | Activity (Cynomolgus monkey [22]): 60 pg/mL | Activity (Cynomolgus monkey [23]): 8195 pg/mL | AUClast [24]: 25 ng·h/g | microsomal CLint at 1 µM [25]: 16 µL/min/mg | Activity (Plasma [26]): 480 pg/mL | AUClast [27]: 362 ng·h/g | Activity (Cynomolgus monkey [28]): 2970 pg/mL | Tmax [29]: 30 min | Activity (Cynomolgus monkey [30]): 350 pg/mL
